Assay results of several laboratories.
Target: cAMP-dependent protein kinase catalytic subunit PRKX (PRKX, Homo sapiens, UniProt P51817)
Residues used in one study (P51817 1-358): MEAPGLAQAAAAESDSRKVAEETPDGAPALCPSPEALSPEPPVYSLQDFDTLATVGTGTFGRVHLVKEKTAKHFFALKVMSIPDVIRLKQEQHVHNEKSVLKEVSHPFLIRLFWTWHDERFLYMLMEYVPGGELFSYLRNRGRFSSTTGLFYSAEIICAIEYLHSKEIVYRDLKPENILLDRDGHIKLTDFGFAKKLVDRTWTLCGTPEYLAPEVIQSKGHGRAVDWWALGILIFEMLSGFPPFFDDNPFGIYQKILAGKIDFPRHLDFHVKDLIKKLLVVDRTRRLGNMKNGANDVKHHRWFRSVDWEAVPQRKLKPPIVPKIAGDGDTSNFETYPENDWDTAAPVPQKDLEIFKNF

Structure (SMILES) | test | conditions | endpoint | value
Cn1cc(-c2cc(F)cc(N3CCn4c(cc5c4CCCC5)C3=O)c2CO)cc(Nc2ccc(N3CCN(C4COC4)CC3)cn2)c1=O | enzyme activity, inhibitor | 0.1 µM | inhibition | 17%
Cc1nn(C)cc1-c1nc2c(N3CCN(Cc4ccc(Cl)cc4)CC3)c(Cl)cnc2[nH]1 | binding, competition with immobilised ligand | 1 µM | remaining binding | 18%
COc1cc(Nc2ncc(F)c(Nc3ccc4c(n3)NC(=O)C(C)(C)O4)n2)cc(OC)c1OC | binding | 10 µM | inhibition | 0%
Cn1cc(-c2cccc(N3CCc4c(sc5c4CC(C)(C)C5)C3=O)c2CO)cc(Nc2ccncn2)c1=O | enzyme activity, inhibitor | 1 µM | inhibition | 1%
CC(C)(C)c1cc(C=C(C#N)C#N)cc(Br)c1O | enzyme activity, inhibitor | 0.5 µM | remaining activity | 102%
Nc1ncc(-c2nc(N3CCOCC3)nc(N3CCOCC3)n2)c(C(F)F)n1 | binding, competition with immobilised ligand | 10 µM | remaining binding | 90%
O=c1[nH]c2ccccc2n1C1CCN(Cc2ccc(-c3[nH]c4cc5ncnc5cc4nc3-c3ccccc3)cc2)CC1 | cell-free assay | 0.5 µM | remaining signal | 101%
COc1ncccc1-c1cnn2ccc(N3CCN(C(=O)OC(C)C)CC3)nc12 | binding, competition with immobilised ligand | 1 µM | remaining binding | 100%
Cn1cncc1[C@@](O)(COc1ccc(C#N)cc1-c1ccc(OC(F)(F)F)cc1)c1ccc(C#N)cc1 | cell-free assay, competition with immobilised ligand | 1 µM | remaining binding | 94%
